Ends that are not written are not given here.

Data set [1] has as its target T1, carboxypeptidase A1 (CBPA1) (Homo sapiens, UniProt P15085).
T1 sequence (P15085 111-419): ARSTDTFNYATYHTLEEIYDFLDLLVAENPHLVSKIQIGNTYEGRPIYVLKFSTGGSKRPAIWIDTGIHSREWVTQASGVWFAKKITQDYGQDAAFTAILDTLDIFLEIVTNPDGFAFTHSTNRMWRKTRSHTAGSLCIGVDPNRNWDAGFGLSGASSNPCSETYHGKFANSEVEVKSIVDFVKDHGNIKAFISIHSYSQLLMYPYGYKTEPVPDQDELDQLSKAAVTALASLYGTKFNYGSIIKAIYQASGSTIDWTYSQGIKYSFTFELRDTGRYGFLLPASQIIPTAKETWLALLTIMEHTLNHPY
Format: in vitro ADME. The note with it: for extent of degradation by CBPA1: purified CBPA1, PBS pH 7.3, 37 °C, 60 min, RP-HPLC UV 215 nm. The method in brief: (§1)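 Purified human fecal enzyme (3.4 µL of 0.8 mg/mL) was incubated with 33-, 19- or 13-mer gliadin peptide (4.7 µL of 60 µM) in PBS pH 7.3 (40 µL total) at 37 °C for 60 min (also 24 h). Reactions were stopped by boiling for 10 min, then filtered. Read-out: C18 RP-HPLC, 0.1% TFA water-to-acetonitrile gradient over 20 min, UV 215 nm. Controls: enzyme boiled 15 min; peptide alone.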

Data set [2] can be described thus: Peptide hydrolysis by fecal protein extracts of celiac disease. The format is in vitro ADME, human. The note with it: for extent of degradation by CD fecal samples, 24 h: fecal extracts of CD patients, 24-h incubation (not shown). The method in brief:
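Stools from treated celiac patients (Marsh III at diagnosis, gluten-free diet, no antibiotics for a month) were stored at −80 °C. They were homogenized in 10 mM Tris-HCl pH 7.5, and the 35–65% ammonium sulfate fraction was desalted. Extract (3.4 µL of 0.8 mg/mL) plus peptide (4.7 µL of 60 µM) in PBS pH 7.3 ran 60 min or 24 h at 37 °C. Read-out: C18 RP-HPLC, UV 215 nm.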

In data set [3] the target is T2, Elastase 2A (CEL2A) (Homo sapiens, UniProt P08217).
T2 sequence (P08217 29-269): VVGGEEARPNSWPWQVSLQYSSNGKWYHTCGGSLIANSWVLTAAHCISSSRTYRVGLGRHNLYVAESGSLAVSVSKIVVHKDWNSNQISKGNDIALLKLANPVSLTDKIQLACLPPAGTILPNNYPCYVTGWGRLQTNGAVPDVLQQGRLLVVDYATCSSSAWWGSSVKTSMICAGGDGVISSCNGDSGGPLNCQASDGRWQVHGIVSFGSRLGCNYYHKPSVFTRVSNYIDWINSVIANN
Briefly: 33-mer, 19-mer and 13-mer hydrolysis by purified human fecal elastase 2A. The note with it: for extent of degradation by CEL2A: PBS pH 7.3, 37 °C, 60 min, RP-HPLC UV 215 nm. The format is in vitro ADME. The method in brief: as §1

In data set [4] the test system is CEL2A, CBPA1, and CEL3B. The experiment in a line: 33-mer hydrolysis with CEL2A, CBPA1 and CEL3B added together. The format is in vitro ADME, human. The note with it: CBPA1 and CEL3B added simultaneously or sequentially, 60 min (not shown).
Data set [5] has as its target T3, Elastase 3B (CEL3B) (Homo sapiens, UniProt P08861).
T3 sequence (P08861 29-270): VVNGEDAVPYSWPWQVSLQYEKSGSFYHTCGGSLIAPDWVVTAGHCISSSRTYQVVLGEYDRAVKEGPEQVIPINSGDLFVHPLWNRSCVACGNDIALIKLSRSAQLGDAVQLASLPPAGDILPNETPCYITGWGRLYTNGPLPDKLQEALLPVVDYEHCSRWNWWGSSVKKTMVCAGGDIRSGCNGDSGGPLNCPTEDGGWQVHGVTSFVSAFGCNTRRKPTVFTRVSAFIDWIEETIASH
Briefly: 33-mer, 19-mer and 13-mer hydrolysis by purified human fecal elastase 3B. The format is in vitro ADME. The procedure, abridged:
as §1

For data set [6], the system named is gluten and gliadin. The experiment in a line: Glutenase and gliadinase activity of commercial proteases. The format is biochemical. The note with it: bioassay on MCG-1 gluten agar plates and gliadin zymography.
The mark [7] stands for this setting: 37 °C, 24-h incubation (not shown).

For the molecule LGQQQPFPPQQPYPQPQPF [19-mer], the “extent of degradation by CBPA1” value in data set [1] is on record as “fully degraded”. Also, in data set [2], the “extent of degradation by CD fecal samples, 24 h” value was “completely degraded”. Also, in data set [3], the “extent of degradation by CEL2A” value was “fully degraded”.
Turning to LGQQQPFPPQQPY [13-mer], the “extent of degradation by CBPA1” value in data set [1] is “fully degraded”. Moreover, in data set [2], the “extent of degradation by CD fecal samples, 24 h” value is “completely degraded”. The “extent of degradation by CEL2A” value in data set [3] is given as “fully degraded”.
As to “LQLQPFPQPQLPYPQPQLPYPQPQLPYPQPQPF [33-mer]”, the “extent of degradation by CBPA1 after 24 h” value in data set [1] (purified CBPA1, 37 °C, 24-h incubation (not shown)) is on record as “not completely degraded”. In data set [1], the “extent of degradation by CBPA1” value is on record as “not completely degraded”. Also, the “degradation in CD patients relative to NCD samples (higher by)” value in data set [2] (fecal extracts of CD patients versus NCD volunteers, 37 °C, 60 min, HPLC) is given as 37%. The “extent of degradation by CD fecal samples, 24 h” value in data set [2] is listed as “incomplete”. Further, the “extent of degradation by CEL2A after 24 h” value in data set [3] (setting [7]) is listed as “not completely degraded”. The “extent of degradation by CEL2A” value in data set [3] is reported as “not completely degraded”. In data set [4], the “change of degradation when all 3 enzymes are added” value is listed as “did not increase”. For the same molecule, in data set [5] (setting [7]), the “extent of degradation by CEL3B after 24 h” value is reported as “not completely degraded”. Moreover, the “extent of degradation by CEL3B” value in data set [5] (PBS pH 7.3, 37 °C, 60 min, RP-HPLC UV 215 nm) is recorded as “not completely degraded”.
On to “porcine elastase: commercial protease (3.4.21.36) from Sigma”, for which the “hydrolytic activity against gluten and gliadin” value (shortened to “hydrolytic activity”) in data set [6] was “showed hydrolytic activity”.

B1: recombinant rat carboxypeptidase A1: commercial protease (3.4.17.1) from MyBioSource (protein, UniProt P00731 111-419, looked up)
Carboxypeptidase A1: ALSTDSFNYATYHTLDEIYEFMDLLVAEHPQLVSKIQIGNTFEGRPIHVLKFSTGGTNRPAIWIDTGIHSREWVTQASGVWFAKKITKDYGQDPTFTAVLDNMDIFLEIVTNPDGFAYTHKTNRMWRKTRSHTQGSLCVGVDPNRNWDAGFGMAGASSNPCSETYRGKFPNSEVEVKSIVDFVTSHGNIKAFISIHSYSQLLLYPYGYTSEPAPDQAELDQLAKSAVTALTSLHGTKFKYGSIIDTIYQASGSTIDWTYSQGIKYSFTFELRDTGLRGFLLPASQIIPTAEETWLALLTIMDHTVKHPY
B1: the “hydrolytic activity” value in data set [6] is “showed hydrolytic activity”.

B2: recombinant bovine chymotrypsin-like elastase family member 2A: commercial protease (3.4.21.71) from MyBioSource (protein, UniProt Q29461 29-269, looked up)
Chymotrypsin-like elastase …: VVGGEDARPNSWPWQVSLQYSSSGQWRHTCGGSLIEQNWVLTAAHCISSSRTYRVVVGRQSLSTVESGSLTIAVSKSVIHEKWNSNQLAQGNDIALLKLASSVPLTDKIQLGCLPAAGTILPNNYVCYVTGWGRLQSNGALPDILQQGKLLVVDYATCSNPSWWGSTVKTNMICAGGDGVTSSCNGDSGGPLNCQAANRQWQVHGIVSFGSSLGCNYYRKPSVFTRVSNYNDWISSVIENN
For B2, the “hydrolytic activity” value in data set [6] is listed as “showed hydrolytic activity”.

B3: recombinant mouse chymotrypsin-like elastase family member 3B: commercial protease (3.4.21.70) from MyBioSource (protein, UniProt Q9CQ52 28-269, looked up)
Chymotrypsin-like elastase …: VVNGEEAVPHSWPWQVSLQYEKDGSFHHTCGGSLITPDWVLTAGHCISTSRTYQVVLGEHERGVEEGQEQVIPINAGDLFVHPKWNSMCVSCGNDIALVKLSRSAQLGDAVQLACLPPAGEILPNGAPCYISGWGRLSTNGPLPDKLQQALLPVVDYEHCSRWNWWGLSVKTTMVCAGGDIQSGCNGDSGGPLNCPADNGTWQVHGVTSFVSSLGCNTLRKPTVFTRVSAFIDWIEETIANN
Take B3: in data set [6], the “hydrolytic activity” value is reported as “showed hydrolytic activity”.

Values taken from publication PMC5485308 (Molecular Metabolism, 2017).
